From PubChem
hIAP activ = human IAP activation; P09923; purified human IAP, CDP-Star luminescence, 30 min; hits give high values; 1 = vehicle-only enzyme, 0 = enzyme-free background; activation factor at 10 µM; hit rate 0.16% among 330,000;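 active = activation factor of the enzyme at least 2-fold when tested at 20 µM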
Target sequence (P09923 whole entry, looked up): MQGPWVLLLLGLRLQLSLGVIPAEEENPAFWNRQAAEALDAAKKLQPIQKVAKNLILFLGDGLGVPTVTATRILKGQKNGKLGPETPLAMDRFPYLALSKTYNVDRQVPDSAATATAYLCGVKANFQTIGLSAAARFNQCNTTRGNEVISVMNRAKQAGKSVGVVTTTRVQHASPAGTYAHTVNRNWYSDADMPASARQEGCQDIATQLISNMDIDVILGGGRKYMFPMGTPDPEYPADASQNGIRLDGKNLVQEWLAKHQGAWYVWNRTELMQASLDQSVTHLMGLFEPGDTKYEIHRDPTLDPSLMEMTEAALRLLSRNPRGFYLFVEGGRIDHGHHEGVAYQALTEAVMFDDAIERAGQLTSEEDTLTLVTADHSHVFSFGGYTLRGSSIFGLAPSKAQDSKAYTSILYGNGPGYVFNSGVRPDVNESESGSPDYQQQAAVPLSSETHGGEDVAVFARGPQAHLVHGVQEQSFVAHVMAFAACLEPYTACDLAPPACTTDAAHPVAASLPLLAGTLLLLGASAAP
bIAP inhibitor = blocks bovine intestinal alkaline phosphatase activity; purified bovine IAP, CDP-star luminescence, 30 min; inhibition, % at 20 µM; 190,000 tested, under 10 active; AID 1019;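 active = over 50% inhibition of intestinal alkaline phosphatase at 20 µM in the single-dose screen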
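Assay system – bovine IAP enzyme · Quantity – bovine IAP at 1/65,000,000 final dilution · Detection – CDP-star luminescence signal · Times – 30 min reaction at room temperature · Also added – CDP-star substrate at 30 µM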
mIAP activ = mouse IAP activation; activation factor at 10 µM; muIAP, CDP-Star luminescence, 30 min; hits give high values; 1 = vehicle-only enzyme signal, 0 = enzyme-free wells; hit rate 0.24% among 330,000; AID 2805;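 active = activation factor of at least 2 at 20 µM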
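Assay system: mouse IAP enzyme / Compound: DMSO-dissolved test compounds / Timing: 30 min, room temperature / Measured by: luminescence from enzymatic CDP-Star hydrolysis / Control set: DMSO-only wells, enzyme-free buffer wells as negative control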
mIAP inh = blocks mouse intestinal alkaline phosphatase. inhibition, % at 10 µM. hit rate 0.2% among 330,000. AID 2806. purified mouse IAP, CDP-Star luminescence, 30 min;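 active = inhibition of at least 40% at 10 µM in the primary screen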;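 note: plate controls were DMSO with enzyme for no effect and no enzyme wells for full effect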
bIAP activator = intestinal alkaline phosphatase (bovine) activation; hit rate 0.17% among 200,000; activation factor at 20 µM; purified bovine IAP, CDP-star luminescence, 30 min; hits give high values; fold of DMSO-control signal, blank-subtracted;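 active = activation factor of 2 or more at 20 µM, a signal rise over negative controls twice the positive control's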
hIAP block = human IAP inhibition. purified IAP, CDP-Star luminescence, 30 min. inhibition, % at 10 µM. hit rate 0.12% among 330,000;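 active = inhibition reaching a set limit with compound at 10 µM in the primary screen, cut at about 35% in these data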;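 note: plate controls were DMSO wells with enzyme for no effect and no-enzyme buffer wells for full effect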
hIAP act conf = human IAP activation confirmation; AID 434926; shares compounds with hIAP activ; purified IAP, CDP-Star luminescence, 30 min; hits give low values; activation (%Activity, negative = activation), % at 8.3 µM; hit rate 10% among 880;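 active = at least twofold enzyme activation in any of six single-dose repeats, which the averaged readout prints as negative percent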
The depositor's hits bear a star; · = not tested or not shown. Shown are actives, neighbours in structure and some others; about 0.79% of the full set was active somewhere.

SMILES | hIAP activ | bIAP inhibitor | mIAP activ | mIAP inh | bIAP activator | hIAP block | hIAP act conf
CC[C@H]1OC(=O)[C@H](C)[C@@H](O[C@H]2C[C@@](C)(OC)[C@@H](O)[C@H](C)O2)[C@H](C)[C@@H](O[C@@H]2O[C@H](C)C[C@H](N(C)C)[C@H]2O)[C@](C)(O)C[C@@H](C)C(=NOCOCCOC)[C@H](C)[C@@H](O)[C@]1(C)O | 1.08 | · | 0.968 | 3.2 | · | -8.3 | ·
CCCCOc1ccc(NC(=O)C(=O)NCCCn2ccnc2)cc1 | 1.12 | -25.0 | 0.886 | 11.4 | 1.3 | -12.5 | ·
Nc1nc(NCCCN2CCOCC2)nc(Nc2cccc(F)c2)c1[N+](=O)[O-] | 0.639 | · | 0.881 | 11.9 | · | 36.1* | -18.1
C[C@@H]1CN([C@H](C)CO)C(=O)c2cc(NC(=O)Nc3ccc(C(F)(F)F)cc3)ccc2O[C@H]1CN(C)S(=O)(=O)c1cccs1 | 0.999 | · | 1.69 | -68.9 | · | 0.1 | ·
COc1cc2c(cc1OC)C1=C(C#N)CC/C(=N\S(=O)(=O)c3ccccc3)N1CC2 | 0.981 | -4.2 | 1.08 | -7.6 | 1 | 1.9 | ·
O=c1c(O)c(-c2ccccc2)oc2cc(O)cc(O)c12 | 1.22 | · | 0.943 | 5.7 | · | -22.3 | ·
COC(=O)C(C)Oc1ccc(Oc2nc(Cl)ccc2Cl)cc1 (stereo unspecified) | 1.02 | -2.1 | 1.02 | -2.4 | 1 | -1.6 | ·
CC(C)(C)OC(=O)NCCCCCNC(=O)c1[nH]cnc1C(=O)Nc1ccon1 | 2.05* | · | 0.886 | 11.4 | · | -104.9 | 8.6
CCN(CCNCC(O)COc1ccccc1C(C)C)c1cccc(C)c1 (stereo unspecified) | 0.953 | · | 1.03 | -3.1 | · | 4.7 | ·
Cc1cc(C(=O)N2CCc3ccccc3C2)n[nH]1 | 1.16 | · | 0.957 | 4.3 | · | -16.1 | ·
O=C(Nc1ccc(OC(F)(F)F)cc1)NC1CCC(Oc2ccc(C(=O)O)cc2)CC1 (stereo unspecified) | 3.8* | · | 1.33 | -33.4 | · | -279.9 | -35.0
COc1cccc(-c2nc(CS(=O)(=O)CC(=O)Nc3cc(OC)ccc3OC)c(C)o2)c1 | 0.635 | · | 0.974 | 2.6 | · | 36.5* | 31.5
Cc1ccc(SCc2nc3ccccc3[nH]2)cc1 | 1.08 | -4.5 | 0.977 | 2.3 | 1 | -7.8 | ·
CCn1cc(CN2CCN(C)C(CCO)C2)c2ccccc21 (stereo unspecified) | 2.85* | · | 1.02 | -2.5 | · | -184.8 | 29.1
N#C/C(=C(\O)c1ccco1)c1ccccn1 | 2.05* | 10.6 | 1.04 | -3.6 | 0.9 | -105.4 | 55.3
Cc1cc(=O)n2[nH]c(-c3ccc(F)cc3)cc2n1 | 1.09 | -0.3 | 0.937 | 6.3 | 1 | -8.9 | ·
Cc1nc2c3ccccc3nc(NNC(=O)CCC(=O)NCCN3CCN(c4ccccc4)CC3)n2n1 | 2.3* | · | 0.899 | 10.1 | · | -130.0 | -97.4*
COc1cc(/C=C2\C(=O)N(c3ccc(NC(C)=O)cc3)N=C2c2ccccc2)ccc1O | 0.632 | 28.6 | 0.702 | 29.8 | 0.7 | 36.8* | -8.2
C/C(=N\Nc1cccc2cccnc12)c1ccccc1O | 0.958 | 1.7 | 0.924 | 7.6 | 1 | 4.2 | ·
COc1ccc(S(=O)(=O)N(CC(=O)N2CCOCC2)Cc2ccccc2)cc1 | 3.16* | 16.1 | 0.945 | 5.5 | 0.8 | -215.7 | -3.2
COc1ccc(OC)c(NC(=O)c2cc(-c3cc(C)cc(C)c3O)n[nH]2)c1 | 1.58 | · | 1.02 | -1.6 | · | -57.9 | ·
Cc1ccsc1CN(C)C(=O)c1ccc(Oc2ccccc2)cc1 | 0.831 | · | 0.99 | 1.0 | · | 16.9 | ·
Cc1cc(OCc2cc(C(=O)NC3CCC3)no2)cc(C)c1Cl | 0.612 | · | 0.979 | 2.1 | · | 38.8* | -3.4
COc1ccc(-c2c(C)n([O-])c3c([n+]2=O)CCCC3)cc1 | 2.22* | 1.3 | 0.994 | 0.6 | 1 | -122.1 | 5.5
Cn1cc(CNCc2cnc3ccccn23)c(-c2ccc(Oc3ccccc3)cc2)n1 | 2.69* | -17.0 | 0.989 | 1.1 | 1.2 | -168.8 | 2.3
SMILES | hIAP activ | bIAP inhibitor | mIAP activ | mIAP inh | bIAP activator | hIAP block | hIAP act conf
O=C(Nc1ccc(Cl)cc1)Nc1ccc(Br)cn1 | 1.01 | · | 1.04 | -3.8 | · | -1.5 | ·
O=C(Nc1cc(S(=O)(=O)N2CCCCCC2)ccc1OCC(F)(F)F)c1ccc(=O)[nH]c1 | 0.985 | · | 1.03 | -2.8 | · | 1.5 | ·
C[C@H]1CN([C@@H](C)CO)C(=O)Cc2cc(NC(=O)CCC(F)(F)F)ccc2O[C@H]1CN(C)S(=O)(=O)c1ccc(Cl)cc1 | 0.999 | · | 1.05 | -5.3 | · | 0.1 | ·
CCOC(=O)c1sc(NC(=O)/C=C/c2ccccc2)nc1C | 2.21* | -43.8 | 0.889 | 11.1 | 1.4 | -120.5 | 1.2
CN(C)S(=O)(=O)c1ccc(Cl)c(NC(=O)CN2C(=O)NC3(CCc4ccccc43)C2=O)c1 (stereo unspecified) | 0.94 | · | 1.04 | -4.0 | · | 6.0 | ·
CC(C)Cn1c(N)c(C(=O)COC(=O)C2Cc3ccccc3CN2S(C)(=O)=O)c(=O)n(C)c1=O (stereo unspecified) | 1.02 | · | 1.12 | -12.3 | · | -1.6 | ·
C/C(=N\NC(=O)C1CC1)c1ccccc1Br | 0.649 | · | 1.02 | -2.1 | · | 35.1* | -30.1
COc1ccc(-c2c(NC(=O)c3ccco3)oc3c(C)cccc3c2=O)cc1 | 1.41 | · | 1.01 | -1.5 | · | -41.4 | ·
COc1c(-c2ccc([N+](=O)[O-])cc2[N+](=O)[O-])c(=O)n(C)c(=O)n1C | 0.989 | · | 0.918 | 8.2 | · | 1.0 | ·
CSc1ccccc1OCc1cc(C(=O)NCCN2CCCc3ccccc32)no1 | 1.18 | · | 1.02 | -2.1 | · | -17.5 | ·
CC1(NC(=O)CCc2nc3sc4c(c3c(=O)[nH]2)CCCC4)CCS(=O)(=O)C1 (stereo unspecified) | 1.09 | · | 0.945 | 5.5 | · | -9.4 | ·
COC(=O)c1ccc(NC(=S)NCCc2cccc(C)c2)cc1 | 1.09 | 33.5 | 1.94 | -93.7 | 0.7 | -8.6 | ·
Cc1ccc(-n2ncc3c(NNC(=O)Cc4ccccc4)ncnc32)cc1 | 2.21* | -7.3 | 1.07 | -6.8 | 1.1 | -120.6 | 9.9
Nc1nc(CN2CCN(Cc3ccc4c(c3)OCO4)CC2)nc(Nc2ccccc2)n1 | 2.02* | -5.1 | 1.01 | -1.3 | 1.1 | -101.9 | -1.5
Cc1nnc(NC(=O)C2CC(=O)N(c3ccc4c(c3)OCCO4)C2)s1 (stereo unspecified) | 1.02 | · | 1.01 | -0.9 | · | -1.9 | ·
Cc1ccc(C(=O)NCC(=O)OCC(=O)NC(C)C2CC3CCC2C3)cc1 (stereo unspecified) | 1.35 | · | 0.962 | 3.8 | · | -35.4 | ·
Cc1[nH]nc(-c2ccc(O)cc2O)c1Oc1ccccc1 | 2.07* | -16.0 | 1.26 | -25.9 | 1.2 | -106.8 | -17.0
Cc1ccc(-c2cc(C(=O)N3CCc4ccccc4C3)[nH]n2)cc1C | 2.49* | · | 1.44 | -44.1 | · | -148.9 | 5.9
COC(=O)c1ccc(NC(=S)NC2CC3CCC2C3)cc1 (stereo unspecified) | 1.15 | -15.5 | 3.02* | -201.7 | 1.2 | -14.7 | ·
O=C(NC(=S)NNC(=O)c1ccccc1O)c1cccnc1 | 2.05* | -8.3 | 0.834 | 16.6 | 1.1 | -105.5 | -0.9
COc1ccccc1/C=C/C=N/n1c(-c2n[nH]c3c2CCC3)n[nH]c1=S | 2.04* | · | 1.01 | -0.7 | · | -103.8 | 26.7
COc1ccc(C2=NOC(c3nnc(-c4ccccc4)o3)C2)cc1 (stereo unspecified) | 0.946 | · | 0.992 | 0.8 | · | 5.4 | ·
